We go through one compound from ChEMBL document CHEMBL4393678, “Novel Tetrahydroquinazolinamines as Selective Histamine 3 Receptor Antagonists for the Treatment of Obesity” (J Med Chem, 2019).

Calls of active or inactive are those of the source.

The test system of data set [1] is Mus musculus. Kind of data set: Anti-obesity activity in high fat diet-induced obese C57BL/6J mouse model assessed as change in blood total cholesterol level at 10 to 20 mg/kg, po measured after 6 weeks. The format is functional, organism-based. Summed up: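 At the end of treatment (six weeks HFD, four weeks db/db), mice euthanized with avertin 350 mg/kg. Blood taken by cardiac puncture into 3.8% sodium citrate. Plasma separated at 4000 rpm and stored at -80 °C. TG, TC, HDLc and LDLc measured on a bio-analyzer.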

The nature of data set [2]: Cmax in C57BL/6J mouse brain assessed as 4-(2-Amino-8-methyl-5,6,7,8-tetrahydroquinazolin-4-yl)phenol level at 20 mg/kg, po by LC-MS/MS analysis. Also on record: dose 20 mg/kg, route oral. The format is ADME, organism-based. Conditions: in vivo. Summed up: (§1)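 Male C57BL/6J mice (6-8 weeks, 20 ± 5 g) fasted overnight (12-16 h) got a single 20 mg/kg oral dose as 2.5 mg/mL suspension in 1% w/v gum acacia; n=5 per time point. Serum and brain (PBS homogenate 1:6 w/v) sampled up to 24 h. Parent and demethylated metabolite quantified by LC-MS/MS after liquid-liquid extraction (C18, MRM, phenacetin internal standard; linear 0.25-200 ng/mL). Two-compartment open model fit.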

The subject of data set [3] is Mus musculus. Kind of data set: Anti-obesity activity in 16 hrs fasted db/db-induced obese C57BL/6J mouse model assessed as change in blood LDL level at 20 mg/kg, po measured after 6 weeks. Type of data set: functional, organism-based.
Data set [4] is described as follows: Apparent clearance in C57BL/6J mouse serum at 20 mg/kg, po by LC-MS/MS analysis. Type of data set: ADME, organism-based. Summed up: as §1
Data set [5] in a line: AUClast in C57BL/6J mouse brain at 20 mg/kg, po by LC-MS/MS analysis. Type of data set: ADME, organism-based. The arrangement: dose 20 mg/kg, route oral, time 0 - last. Summed up: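 Male C57BL/6J mice, 6-8 weeks, 20 ± 5 g, fasted overnight (12-16 h), n = 5 per time point. Single 20 mg/kg oral dose given by feeding needle as a 2.5 mg/mL suspension in 1% w/v gum acacia and water. Serum and brain (homogenized 1:6 w/v in PBS) sampled up to 24 h. Liquid-liquid extraction, then LC-MS/MS in positive MRM mode with phenacetin as internal standard. Linear range 0.25-200 ng/mL. Non-compartmental and compartmental analysis.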

Data set [6] in a line: Fraction unbound in C57BL/6J mouse brain by equilibrium dialysis method. Type of data set: ADME, tissue-based. Summed up:
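Plasma protein binding and unbound fraction in mouse brain tissue homogenate measured by equilibrium dialysis.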
For orientation: Equilibrium dialysis compares concentrations on both sides of a semipermeable membrane.

Data set [7] in a line: Apparent volume of distribution in C57BL/6J mouse brain at 20 mg/kg, po by LC-MS/MS analysis. The format is ADME, organism-based. Summed up: as §1
The nature of data set [8]: Ratio of AUClast in C57BL/6J mouse brain to AUClast in C57BL/6J mouse serum. The format is ADME. In outline: (§2)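 Male C57BL/6J mice (6–8 weeks) were fasted 12–16 h, then given a single oral dose of 20 mg/kg as a 2.5 mg/mL suspension in 1% gum acacia/water (n=5 per time point). Serum and brain (homogenised 1:6 in PBS) were sampled up to 24 h. Parent and demethylated metabolite were measured by LC-MS/MS (range 0.25–200 ng/mL). AUC ran to the last observation.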

Data set [9] can be described thus: Tmax in C57BL/6J mouse serum at 20 mg/kg, po by LC-MS/MS analysis. The format is ADME, organism-based. In outline: as §1
Data set [10] in a line: Ratio of fCmax in C57BL/6J mouse brain to IC50 for recombinant human Gi-coupled H3 receptor expressed in HEK293T cells assessed as reduction in histamine-induced inhibition of forskolin-stimulated cAMP accumulation. The format is cell-based. Summed up: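 Fasted male C57BL/6J mice received a single oral dose of 20 mg/kg in gum acacia suspension. Brain Cmax came from LC-MS/MS of brain homogenate. Unbound brain fraction was measured by equilibrium dialysis of brain tissue homogenate. Unbound Cmax, converted to nM, was divided by the H3R antagonist IC50 from the GloSensor cAMP assay in transfected HEK293T cells.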
(cAMP levels reflect the balance of adenylyl cyclase and phosphodiesterase activity.)

The test system of data set [11] is Mus musculus. Kind of data set: Anorexic effect in 12 hrs fasted db/db-induced obese C57BL/6J mouse model assessed as reduction in cumulative food intake at 20 mg/kg, po pretreated for 30 mins followed by food addition measured after 4 hrs in presence of H3R agonist-imitet. Type of data set: functional, organism-based. In outline: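 Mice starved 12 h (8:00 am to 8:00 pm) with water available, then housed singly. Compound given orally in 5% gum acacia in normal saline; vehicle group received the same. Cumulative food intake measured over 4 h of the night phase (9:00 pm to 1:00 am), starting 30 min after dosing. Antagonism arms: imitet 5 mg/kg i.p. 30 min before compound, or α-methyl-DL-histidine 20 mg/kg i.p. 2 h before.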

Data set [12] concerns Mus musculus. Kind of data set: Anti-obesity activity in high fat diet-induced obese C57BL/6J mouse model assessed as reduction in body weight at 10 mg/kg, po measured up to 39 days. The format is functional, organism-based.
A short description of data set [13]: Tmax in C57BL/6J mouse brain assessed as 4-(2-Amino-8-methyl-5,6,7,8-tetrahydroquinazolin-4-yl)phenol level at 20 mg/kg, po by LC-MS/MS analysis. Type of data set: ADME, organism-based. The following applies: in vivo. In outline: as §1
A short description of data set [14]: Half life in C57BL/6J mouse serum at 20 mg/kg, po by LC-MS/MS analysis. Type of data set: ADME, organism-based. In outline: as §1
Data set [15] is described as follows: Half life in C57BL/6J mouse serum assessed as 4-(2-Amino-8-methyl-5,6,7,8-tetrahydroquinazolin-4-yl)phenol level at 20 mg/kg, po by LC-MS/MS analysis. Type of data set: ADME, organism-based. The following applies: in vivo. Summed up: as §1
Data set [16] can be described thus: Drug level in C57BL/6J mouse brain at 4 hrs post-dose by equilibrium dialysis method. Conditions: in vivo. Type of data set: ADME, tissue-based. Summed up:
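Unbound brain level derived from brain concentration after 20 mg/kg oral dose, multiplied by unbound fraction from brain-homogenate equilibrium dialysis; given at Cmax and at 4 h.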

A short description of data set [17]: Apparent volume of distribution in C57BL/6J mouse serum at 20 mg/kg, po by LC-MS/MS analysis. Type of data set: ADME, organism-based. Summed up: as §1
Data set [18] deals with T1, G-protein coupled bile acid receptor 1 (Homo sapiens) (UniProt Q8TDU6).
T1 sequence (whole entry): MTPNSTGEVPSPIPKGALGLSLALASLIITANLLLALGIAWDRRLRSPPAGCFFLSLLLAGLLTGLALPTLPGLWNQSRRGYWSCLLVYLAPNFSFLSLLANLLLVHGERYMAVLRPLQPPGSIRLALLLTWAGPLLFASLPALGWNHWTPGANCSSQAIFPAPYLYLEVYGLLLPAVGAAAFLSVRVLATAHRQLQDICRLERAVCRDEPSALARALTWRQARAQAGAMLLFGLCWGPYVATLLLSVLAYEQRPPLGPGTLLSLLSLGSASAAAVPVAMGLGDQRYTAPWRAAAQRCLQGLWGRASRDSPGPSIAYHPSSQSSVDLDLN
As to the kind of experiment: Antagonist activity at Gs-coupled GPBAR1 (unknown origin) expressed in HEK293T cells assessed as reduction in histamine-induced inhibition of forskolin-stimulated cAMP accumulation preincubated for 10 to 15 followed by histamine addition for 10 mins and subsequent forskolin-stimulation by Glo-sensor assay. The format is functional, cell-based.

The nature of data set [19]: Ratio of AUClast in C57BL/6J mouse brain assessed as 4-(2-Amino-8-methyl-5,6,7,8-tetrahydroquinazolin-4-yl)phenol level to AUClast in C57BL/6J mouse serum assessed as 4-(2-Amino-8-methyl-5,6,7,8-tetrahydroquinazolin-4-yl)phenol level. The format is ADME. Summed up:
as §2

Data set [20] has as its target D(3) dopamine receptor (Homo sapiens) (UniProt P35462). As to the kind of experiment: Agonist activity at D3 receptor (unknown origin).

Chain of D(3) dopamine receptor (Homo sapiens) (P35462 whole entry): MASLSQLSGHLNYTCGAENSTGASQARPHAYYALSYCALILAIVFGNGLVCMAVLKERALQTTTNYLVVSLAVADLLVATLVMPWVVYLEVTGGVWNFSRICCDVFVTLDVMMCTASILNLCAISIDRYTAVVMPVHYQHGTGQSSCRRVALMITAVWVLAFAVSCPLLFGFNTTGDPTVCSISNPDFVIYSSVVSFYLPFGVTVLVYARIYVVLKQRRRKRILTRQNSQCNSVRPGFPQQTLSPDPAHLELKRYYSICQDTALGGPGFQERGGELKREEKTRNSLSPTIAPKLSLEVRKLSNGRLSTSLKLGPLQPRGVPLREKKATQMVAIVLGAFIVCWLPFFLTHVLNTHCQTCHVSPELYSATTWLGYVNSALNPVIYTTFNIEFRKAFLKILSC

As to `COc1ccc(-c2nc(N)nc3c2CCCC3C)cc1` (racemic), the result in data set [1], in data set [3], in data set [11], in data set [12] and in data set [20] was inactive. Besides, in data set [2], the Cmax worked out at 101 ng/g. Besides, the CL/F in data set [4] is 172 mL/min/kg. The compound further showed an AUC(0-t) in data set [5] of 310 ng·h/mL. For the same compound, the fraction unbound in data set [6] was found to be 0.284. The Vd/F in [7] amounted to 28.3 L/kg; in data set [17], 28.5 L/kg. Also, the “Ratio AUC” value amounted to 16.2% in [8] and 6.1% in data set [19]. Moreover, the Tmax in data set [9] is 0.25 h; in data set [13], 0.5 h. For the same compound, the Ratio in [10] is recorded as 8.3. The compound also had a half-life in [14] of 1.9 h. The t1/2 in [15] worked out at 2.1 h. In addition, the Drug uptake in data set [16] was found to be 20.8 nM. The inhibition entry in [18] was “inactive”.

A word on the Cmax: it is the highest concentration seen after dosing. Usually CL/F stands for the apparent clearance, not corrected for the fraction that reaches the circulation. The AUC(0-t) is the area under the concentration-time curve up to a stated or last time point. As a reminder, the fraction unbound is the share of the substance not bound to proteins or other matrix. A higher fraction unbound goes with much free substance. By Vd/F is commonly meant the volume of distribution divided by bioavailability. The term Tmax denotes the time at which the peak concentration occurs. What is called half-life is the time needed for the level to fall by half in the phase considered. A high value points to slow decline.
